The source made the active and inactive calls. The rule behind the calls is not given here.
How the values were obtained:
[1] = Cytotoxicity against human CHP100 cells assessed as inhibition of cell survival after 24 hrs by MTT assay; format: functional, cell-based; conditions: CHP100, 24 h
[2] = Cytotoxicity against human CHP100 cells assessed as inhibition of cell survival at 4 uM after 24 hrs by MTT assay relative to control; format: functional; conditions: CHP100, 24 h
[3] = biological target: Heat shock 70 kDa protein 6 (Homo sapiens) (UniProt P17066); assay: Induction of […] (unknown origin)-mediated heat shock response expressed in human 293T cells coexpressing GFP assessed as heat shock index after overnight incubation by luciferase reporter gene assay relative to control; format: cell-based
Chain of Heat shock 70 kDa protein 6 (Homo sapiens) (P17066 whole entry, the tested form may be a part): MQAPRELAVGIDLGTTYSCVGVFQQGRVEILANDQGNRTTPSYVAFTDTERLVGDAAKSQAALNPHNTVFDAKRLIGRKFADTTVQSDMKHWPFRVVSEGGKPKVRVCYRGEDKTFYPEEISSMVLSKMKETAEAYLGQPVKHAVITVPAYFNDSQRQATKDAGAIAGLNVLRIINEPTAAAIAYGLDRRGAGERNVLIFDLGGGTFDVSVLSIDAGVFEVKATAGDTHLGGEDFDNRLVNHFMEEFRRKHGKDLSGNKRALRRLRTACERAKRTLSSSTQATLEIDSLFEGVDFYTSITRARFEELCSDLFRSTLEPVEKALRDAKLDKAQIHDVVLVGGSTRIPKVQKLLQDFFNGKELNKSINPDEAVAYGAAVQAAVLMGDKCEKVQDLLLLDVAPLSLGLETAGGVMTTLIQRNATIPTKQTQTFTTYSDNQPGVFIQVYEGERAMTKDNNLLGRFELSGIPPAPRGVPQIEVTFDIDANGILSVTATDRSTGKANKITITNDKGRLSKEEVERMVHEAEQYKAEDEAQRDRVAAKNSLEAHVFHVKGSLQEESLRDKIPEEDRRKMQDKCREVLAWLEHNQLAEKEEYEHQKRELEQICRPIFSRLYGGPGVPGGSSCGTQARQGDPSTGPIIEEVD
How it was run: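 293T cells transduced with a lentiviral EGFP–firefly luciferase fusion under HSP70B′ promoter elements, enriched by heat shock (42 °C, 1 h) plus FACS, then reverse-sorted to remove constitutive expressers. Cells in DMEM/10% FBS were seeded at 20 000/well and given serial dilutions next day, quadruplicate wells, overnight. Read by Steady-Glo luminescence. Index = [Log2(treated/control)]/concentration (μM) at maximal response.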

[4] = Cytotoxicity against human NCI-H929 cells after 3 days by Alamar blue assay; format: functional, cell-based; conditions: NCI-H929, 72 h
Mus musculus [5] = species: Mus musculus; assay: Induction of heat shock protein-mediated heat shock response in mouse 3T3-Y9-B12 cells assessed as heat shock index after 24 hrs by fluorescence assay relative to control; format: cell-based
How it was run: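 Mouse 3T3-Y9-B12 heat-shock reporter cells seeded 20 000/well, left to adhere overnight, then exposed 24 h to compound at 1, 2, or 4 μM. After PBS wash, fluorescence read at excitation 485 nm and emission 530 nm. Heat-shock index calculated as [Log2(treated/control)]/concentration (μM).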

Mus musculus [6] = assay: Induction of heat shock activity in mouse assessed as upregulation of HSP72 protein level in spleen at 25 mg/kg, sc after 18 hrs by immunoblotting analysis; format: functional, organism-based; design: dose 25 mg/kg
How it was run: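 Mice were randomly assigned. Dosing was by subcutaneous injection, 25 mg/kg, in hydroxypropyl β-cyclodextrin 30% w/v with DMSO 10% v/v; vehicle controls got an equal volume; five mice per group. Spleens were taken about 18 h later, snap-frozen, pulverized and lysed in nonionic detergent buffer. 15 μg protein/lane went to SDS-PAGE and immunoblotting for HSP72. Band intensity was normalized to β-actin. Variance versus vehicle was compared by F test.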

Mus musculus [7] = assay: Induction of heat shock activity in mouse assessed as upregulation of HSP72 protein level in spleen at 40 mg/kg, sc after 18 hrs by immunoblotting analysis relative to control; format: functional, organism-based; design: dose 40 mg/kg
How it was run: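 Mice given a single subcutaneous dose in cyclodextrin vehicle (hydroxypropyl β-cyclodextrin 30% w/v, DMSO 10% v/v). Controls received an equal volume of vehicle alone. Three mice per group at 40 mg/kg. Spleens harvested about 18 h after dosing, snap-frozen and lysed in nonionic detergent buffer. 15 μg protein/lane run on SDS-PAGE and immunoblotted for HSP72 and β-actin. HSP72 band intensity normalized to actin; Student's t test versus vehicle.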

Row | Compound | fold change (FC) [3] | IC50 [1] [nM] | inhibition at 4 µM [2] [%] | Activity [3] | IC50 [4] [nM] | fold change (FC) (Mus musculus [5]) | Activity (Mus musculus [6]) | Activity (Mus musculus [7])
1 | CC(=O)OCC1=C(C)C[C@H]([C@@H](C)[C@H]2CC[C@H]3[C@@H]4C[C@H]5O[C@]56[C@H](O)C=CC(=O)[C@]6(C)[C@H]4CC[C@]23C)OC1=O | 3.69 | 220 | > 80 | Dose-dependent effect | 50 | 4.7 |  | 
2 | CC(=O)OCC1=C(C)C[C@H]([C@@H](C)[C@H]2CC[C@H]3[C@@H]4C[C@H]5O[C@]56[C@@H](O)C=CC(=O)[C@]6(C)[C@H]4CC[C@]23C)OC1=O | 3.81 | 230 | > 80 | Dose-dependent effect | 250 |  |  | 
3 | CC1=C(CO)C(=O)O[C@@H]([C@@H](C)[C@H]2CC[C@H]3[C@@H]4C[C@H]5O[C@]56[C@@H](O)[C@@H](N=[N+]=[N-])CC(=O)[C@]6(C)[C@H]4CC[C@]23C)C1 | 0 | 810 | > 80 |  | 1650 |  |  | 
4 | CC1=C(CO)C(=O)O[C@@H]([C@@H](C)[C@H]2CC[C@H]3[C@@H]4C[C@H]5O[C@]56[C@@H](O)[C@H](n5ccc(=O)[nH]c5=O)CC(=O)[C@]6(C)[C@H]4CC[C@]23C)C1 | 0.59 | 960 | > 80 |  | 540 |  |  | 
5 | CC(=O)OCC1=C(C)C[C@H]([C@@H](C)[C@H]2CC[C@H]3[C@@H]4C[C@H]5O[C@]56[C@@H](OC(C)=O)[C@@H](OS(=O)(=O)O)CC(=O)[C@]6(C)[C@H]4CC[C@]23C)OC1=O | 0.78 | 390 | > 80 |  | 1040 |  |  | 
6 | CC(=O)OCC1=C(C)C[C@H]([C@@H](C)[C@H]2CC[C@H]3[C@@H]4C[C@H]5O[C@]56[C@@H](OC(C)=O)C=CC(=O)[C@]6(C)[C@H]4C[C@@H](OC(C)=O)[C@]23C)OC1=O | 3.31 | 280 | > 80 | Dose-dependent effect | 180 |  |  | 
7 | CC1=C(C)C(=O)O[C@@H]([C@@H](C)[C@H]2CC[C@H]3[C@@H]4C[C@H]5O[C@]56[C@@H](O)C=CC(=O)[C@]6(C)[C@H]4CC[C@]23C)C1 | 0.52 | 640 | > 80 |  | 880 |  |  | 
8 | CC1=C(C)C(=O)O[C@@H]([C@](C)(O)[C@H]2CC[C@H]3[C@@H]4[C@@H]5O[C@@H]5[C@@]5(O)CC=CC(=O)[C@]5(C)[C@H]4CC[C@]23C)C1 [WITHANOLIDE A] | 0 |  |  |  | > 10000 |  |  | 
9 | CC(=O)OCC1=C(C)C[C@H]([C@@H](C)[C@H]2CC[C@H]3[C@@H]4C[C@H]5O[C@]56[C@H](OC(C)=O)C=CC(=O)[C@]6(C)[C@H]4CC[C@]23C)OC1=O |  |  |  |  |  |  | Active | Active
10 | CC1=C(CO)C(=O)O[C@@H]([C@@H](C)[C@H]2CC[C@H]3[C@@H]4CC=C5[C@@H](O)C=CC(=O)[C@]5(C)[C@H]4CC[C@]23C)C1 | 0 |  |  |  | 5090 |  |  | 
11 | CC1=C(CO)C(=O)O[C@@H]([C@@H](C)[C@H]2CC[C@H]3[C@@H]4C[C@H]5O[C@]56C(=O)C=CC(=O)[C@]6(C)[C@H]4CC[C@]23C)C1 | 0.79 |  |  |  | 1160 |  |  | 
12 | CC1=C(CO)C(=O)O[C@@H]([C@@H](C)[C@H]2CC[C@H]3[C@@H]4C[C@H]5O[C@]56[C@@H](O)[C@@H](OS(=O)(=O)O)CC(=O)[C@]6(C)[C@H]4CC[C@]23C)C1 | 0 |  |  |  | 5250 |  |  | 
13 | CC(=O)OCC1=C(C)C[C@H]([C@@H](C)[C@H]2C[C@@H](OC(C)=O)[C@H]3[C@@H]4C[C@H]5O[C@]56[C@@H](OC(C)=O)C=CC(=O)[C@]6(C)[C@H]4CC[C@@]32C)OC1=O | 1.65 | 310 | > 80 |  | 240 |  |  | 
14 | CC1=C(CO)C(=O)O[C@@H]([C@@H](C)[C@H]2CC[C@H]3[C@@H]4C[C@H]5O[C@]56[C@@H](O)[C@@H](n5cnc7c(N)ncnc75)CC(=O)[C@]6(C)[C@H]4CC[C@]23C)C1 | 0 |  |  |  | 610 |  |  | 

Second part, led by results:

Row | fold change (FC) [3] | Compound | IC50 [1] [nM] | inhibition at 4 µM [2] [%] | Activity [3] | IC50 [4] [nM] | fold change (FC) (Mus musculus [5]) | Activity (Mus musculus [6]) | Activity (Mus musculus [7])
15 | 0.92 | CC(=O)OCC1=C(C)C[C@H]([C@@H](C)[C@H]2CC[C@H]3[C@@H]4C[C@H]5O[C@]56C(=O)C=CC(=O)[C@]6(C)[C@H]4CC[C@]23C)OC1=O | 390 | > 80 |  | 460 |  |  | 
16 | 1.53 | CC(=O)O[C@H]1C=CC(=O)[C@]2(C)[C@H]3CC[C@]4(C)[C@@H]([C@H](C)[C@H]5CC(C)=C(C)C(=O)O5)CC[C@H]4[C@@H]3C[C@H]3O[C@]132 | 760 | > 80 |  | 430 |  |  | 
17 | 0.9 | CC(=O)OCC1=C(C)C[C@H]([C@@H](C)[C@H]2CC[C@H]3[C@@H]4CC=C5C(OC(C)=O)C=CC(=O)[C@]5(C)[C@H]4CC[C@]23C)OC1=O (single isomer, unassigned) | 530 | > 80 |  | 1630 |  |  | 
18 | 1.35 | CC1=C(CO)C(=O)O[C@@H]([C@@H](C)[C@H]2CC[C@H]3[C@@H]4C[C@H]5O[C@]56[C@@H](O)C=CC(=O)[C@]6(C)[C@H]4CC[C@]23C)C1 [WITHAFERIN A] | 970 | > 80 | Dose-dependent effect | 250 | 2.1 | inactive | 
19 | 0.36 | CC(=O)OCC1=C(C)C[C@H]([C@@H](C)[C@H]2CC[C@H]3[C@@H]4C[C@H]5O[C@]56[C@@H](O)[C@@H](OS(=O)(=O)O)CC(=O)[C@]6(C)[C@H]4CC[C@]23C)OC1=O | 730 | > 80 |  | 1120 |  |  | 
20 | 1.68 | CC1=C(CO)C(=O)O[C@@H]([C@@H](C)[C@H]2CC[C@H]3[C@@H]4C[C@H]5O[C@]56[C@H](O)C=CC(=O)[C@]6(C)[C@H]4CC[C@]23C)C1 | 930 | > 80 |  | 280 |  |  | 
21 | 1.64 | CC(=O)O[C@@H]1C=CC(=O)[C@]2(C)[C@H]3CC[C@]4(C)[C@@H]([C@H](C)[C@H]5CC(C)=C(CO)C(=O)O5)CC[C@H]4[C@@H]3C[C@H]3O[C@]132 | 830 | > 80 |  | 250 |  |  | 
22 | 1.73 | CC(=O)O[C@H]1C=CC(=O)[C@]2(C)[C@H]3CC[C@]4(C)[C@@H]([C@H](C)[C@H]5CC(C)=C(CO)C(=O)O5)CC[C@H]4[C@@H]3C[C@H]3O[C@]132 | 780 | > 80 |  | 250 |  |  | 
